Results from ChEMBL document CHEMBL1147391, “Isolation of echinocystic acid-3-O-sulfate, a new triterpene, from Tetrapleura tetraptera, and evaluation of the mutagenic potential of molluscicidal extracts and isolates” (J Nat Prod, 1993).
Active and inactive are the calls of the source. The rule behind the calls is not given here.

What was measured:
[1] = test system: Salmonella typhimurium; test: Bactericidal activity against Salmonella Typhimurium […] assessed as survival at 0.3125 mg/ml after 48 to 60 hrs in absence of rat S9 liver homogenate relative to control; format: functional, organism-based; details: Salmonella enterica subsp. enterica serovar Typhimurium
Method in brief: (§1)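 TM677 (pKM101) exposed to test substance in DMSO with or without S-9 from livers of Aroclor 1254-pretreated rats, 2 h at 37°, quenched with PBS, centrifuged, diluted and plated in triplicate without 8-azaguanine. Colonies scored after 48–60 h at 37°. Survival is expressed relative to a DMSO-only control after correction for dilution.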

[2] = test system: Salmonella typhimurium; test: Bactericidal activity against Salmonella Typhimurium […] assessed as survival at 0.3125 mg/ml after 48 to 60 hrs in presence of rat S9 liver homogenate relative to control; format: functional, organism-based; details: Salmonella enterica subsp. enterica serovar Typhimurium, Liver S9 fraction; method in brief: as §1
[3] = test system: Salmonella typhimurium; test: Bactericidal activity against Salmonella Typhimurium […] assessed as survival at 0.625 mg/ml after 48 to 60 hrs in absence of rat S9 liver homogenate relative to control; format: functional, organism-based; details: Salmonella enterica subsp. enterica serovar Typhimurium; method in brief: as §1
[4] = test system: Salmonella typhimurium; test: Bactericidal activity against Salmonella Typhimurium […] assessed as survival at 0.625 mg/ml after 48 to 60 hrs in presence of rat S9 liver homogenate relative to control; format: functional, organism-based; details: Salmonella enterica subsp. enterica serovar Typhimurium, Liver S9 fraction; method in brief: as §1
[5] = test system: Salmonella typhimurium; test: Bactericidal activity against Salmonella Typhimurium […] assessed as survival at 1.25 mg/ml after 48 to 60 hrs in absence of rat S9 liver homogenate relative to control; format: functional, organism-based; details: Salmonella enterica subsp. enterica serovar Typhimurium; method in brief: as §1
[6] = test system: Salmonella typhimurium; test: Bactericidal activity against Salmonella Typhimurium […] assessed as survival at 1.25 mg/ml after 48 to 60 hrs in presence of rat S9 liver homogenate relative to control; format: functional, organism-based; details: Salmonella enterica subsp. enterica serovar Typhimurium, Liver S9 fraction; method in brief: as §1
[7] = test system: Biomphalaria glabrata; test: Molluscicidal activity against Biomphalaria glabrata assessed as mortality at 1.25 ppm after 24 hrs; format: functional
Method in brief: (§2)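 Lab-bred B. glabrata (about 12 mm shell diameter), five snails per test, tested in duplicate at 21–22°. Samples dissolved in MeOH and diluted in dechlorinated tap water, final MeOH ≤1% v/v. Snails immersed 24 h, rinsed, then held 24 h in clean water. Death means no heartbeat under a dissecting microscope. Negative control was 1% MeOH.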

[8] = test system: Salmonella typhimurium; test: Bactericidal activity against Salmonella Typhimurium […] assessed as survival at 5 mg/ml after 48 to 60 hrs in presence of rat S9 liver homogenate relative to control; format: functional, organism-based; details: Salmonella enterica subsp. enterica serovar Typhimurium, Liver S9 fraction; method in brief: as §1
[9] = test system: Salmonella typhimurium; test: Bactericidal activity against Salmonella Typhimurium […] assessed as survival at 5 mg/ml after 48 to 60 hrs in absence of rat S9 liver homogenate relative to control; format: functional, organism-based; details: Salmonella enterica subsp. enterica serovar Typhimurium; method in brief: as §1
[10] = test system: Salmonella typhimurium; test: Bactericidal activity against Salmonella Typhimurium […] assessed as survival at 2.5 mg/ml after 48 to 60 hrs in presence of rat S9 liver homogenate relative to control; format: functional, organism-based; details: Salmonella enterica subsp. enterica serovar Typhimurium, Liver S9 fraction; method in brief: as §1
[11] = test system: Salmonella typhimurium; test: Bactericidal activity against Salmonella Typhimurium […] assessed as survival at 2.5 mg/ml after 48 to 60 hrs in absence of rat S9 liver homogenate relative to control; format: functional, organism-based; details: Salmonella enterica subsp. enterica serovar Typhimurium; method in brief: as §1
[12] = test system: Salmonella typhimurium; test: Forward mutagenic activity in Salmonella Typhimurium […] assessed as mutant fraction at 0.3125 mg/ml after 2 hrs in absence of rat S9 liver homogenate; format: toxicity, organism-based; details: salmonella enterica subsp. enterica serovar typhimurium
Method in brief: (§3)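 Forward mutation assay in S. typhimurium TM677 carrying pKM101, with or without Aroclor 1254-induced rat liver S-9 (9000×g). Substance in DMSO incubated with bacteria 2 h at 37°, quenched with PBS and plated in triplicate with and without 8-azaguanine, then grown 48–60 h at 37°. Mutant fraction is the mean 8-azaguanine-resistant colony count over the mean count without 8-azaguanine, corrected for dilution.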

[13] = test system: Salmonella typhimurium; test: Forward mutagenic activity in Salmonella Typhimurium […] assessed as mutant fraction at 0.3125 mg/ml after 2 hrs in presence of rat S9 liver homogenate; format: toxicity, organism-based; details: salmonella enterica subsp. enterica serovar typhimurium; method in brief: as §3
[14] = test system: Salmonella typhimurium; test: Forward mutagenic activity in Salmonella Typhimurium […] assessed as mutant fraction at 0.625 mg/ml after 2 hrs in absence of rat S9 liver homogenate; format: toxicity, organism-based; details: salmonella enterica subsp. enterica serovar typhimurium; method in brief: as §3
[15] = test system: Salmonella typhimurium; test: Forward mutagenic activity in Salmonella Typhimurium […] assessed as mutant fraction at 0.625 mg/ml after 2 hrs in presence of rat S9 liver homogenate; format: toxicity, organism-based; details: salmonella enterica subsp. enterica serovar typhimurium; method in brief: as §3
[16] = test system: Salmonella typhimurium; test: Forward mutagenic activity in Salmonella Typhimurium […] assessed as mutant fraction at 1.25 mg/ml after 2 hrs in absence of rat S9 liver homogenate; format: toxicity, organism-based; details: salmonella enterica subsp. enterica serovar typhimurium; method in brief: as §3
[17] = test system: Salmonella typhimurium; test: Forward mutagenic activity in Salmonella Typhimurium […] assessed as mutant fraction at 1.25 mg/ml after 2 hrs in presence of rat S9 liver homogenate; format: toxicity, organism-based; details: salmonella enterica subsp. enterica serovar typhimurium; method in brief: as §3
[18] = test system: Salmonella typhimurium; test: Forward mutagenic activity in Salmonella Typhimurium […] assessed as mutant fraction at 2.5 mg/ml after 2 hrs in absence of rat S9 liver homogenate; format: toxicity, organism-based; details: salmonella enterica subsp. enterica serovar typhimurium; method in brief: as §3
[19] = test system: Salmonella typhimurium; test: Forward mutagenic activity in Salmonella Typhimurium […] assessed as mutant fraction at 2.5 mg/ml after 2 hrs in presence of rat S9 liver homogenate; format: toxicity, organism-based; details: salmonella enterica subsp. enterica serovar typhimurium; method in brief: as §3
[20] = test system: Salmonella typhimurium; test: Forward mutagenic activity in Salmonella Typhimurium […] assessed as mutant fraction at 5 mg/ml after 2 hrs in absence of rat S9 liver homogenate; format: toxicity, organism-based; details: salmonella enterica subsp. enterica serovar typhimurium; method in brief: as §3
[21] = test system: Salmonella typhimurium; test: Forward mutagenic activity in Salmonella Typhimurium […] assessed as mutant fraction at 5 mg/ml after 2 hrs in presence of rat S9 liver homogenate; format: toxicity, organism-based; details: salmonella enterica subsp. enterica serovar typhimurium; method in brief: as §3
[22] = test system: Biomphalaria glabrata; test: Molluscicidal activity against Biomphalaria glabrata assessed as mortality at 20 ppm after 24 hrs; format: functional; method in brief: as §2
[23] = test system: Salmonella typhimurium; test: Bactericidal activity against Salmonella Typhimurium […] assessed as survival at 0.58 mg/ml after 48 to 60 hrs in absence of rat S9 liver homogenate; format: functional, organism-based; details: Salmonella enterica subsp. enterica serovar Typhimurium
Method in brief: (§4)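 Forward mutation assay in S. typhimurium TM677 carrying plasmid pKM101, without S-9. Bacteria were mixed with MEM, test substance added in DMSO, and incubated 2 h at 37°. The mix was quenched with PBS, pelleted, diluted and plated in triplicate without 8-azaguanine. Colonies were counted after 48–60 h at 37°. Survival was dilution-corrected and taken relative to a DMSO-only control.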

[24] = test system: Salmonella typhimurium; test: Bactericidal activity against Salmonella Typhimurium […] assessed as survival at 5.8 mg/ml after 48 to 60 hrs in absence of rat S9 liver homogenate; format: functional, organism-based; details: Salmonella enterica subsp. enterica serovar Typhimurium; method in brief: as §4
[25] = test system: Salmonella typhimurium; test: Bactericidal activity against Salmonella Typhimurium […] assessed as survival at 0.5 mg/ml after 48 to 60 hrs in presence of rat S9 liver homogenate; format: functional, organism-based; details: Salmonella enterica subsp. enterica serovar Typhimurium, Liver S9 fraction
Method in brief: (§5)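 TM677 (pKM101) forward mutation assay run with a 9000×g liver supernatant (S-9) from Aroclor 1254-pretreated rats. Test substance was added in DMSO and incubated 2 h at 37°, then quenched with PBS. Cells were pelleted, diluted and plated in triplicate without 8-azaguanine, and colonies counted after 48–60 h at 37°. Survival was dilution-corrected and taken relative to a DMSO solvent control.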

[26] = test system: Salmonella typhimurium; test: Bactericidal activity against Salmonella Typhimurium […] assessed as survival at 50 mg/ml after 48 to 60 hrs in presence of rat S9 liver homogenate; format: functional, organism-based; details: Salmonella enterica subsp. enterica serovar Typhimurium, Liver S9 fraction; method in brief: as §5
[27] = test system: Salmonella typhimurium; test: Bactericidal activity against Salmonella Typhimurium […] assessed as survival at 0.058 mg/ml after 48 to 60 hrs in absence of rat S9 liver homogenate; format: functional, organism-based; details: Salmonella enterica subsp. enterica serovar Typhimurium; method in brief: as §4
[28] = test system: Biomphalaria glabrata; test: Molluscicidal activity against Biomphalaria glabrata assessed as mortality at 15 ppm after 24 hrs; format: functional; method in brief: as §2

In the case of `CC(=O)N[C@H]1[C@H](O[C@H]2CC[C@]3(C)[C@H]4CC=C5[C@H]6CC(C)(C)CC[C@]6(C(=O)O)CC[C@@]5(C)[C@]4(C)CC[C@H]3C2(C)C)O[C@H](CO)[C@@H](O)[C@@H]1O` [ARIDANIN], the Activity [1] is reported as 89%, the Activity [2] is reported as 100% and the Activity [3] is reported as 98%. It also gave an Activity [4] of 100%, an Activity [5] of 100% and an Activity [6] of 100%. The Activity [7] was 100%, the Activity [8] was 100% and the Activity [9] was 100%. For the same compound, the Activity [10] was 100%, the Activity [11] was 100% and the Activity [12] was 4.5. For the same compound, the Activity [13] was 2.5, the Activity [14] was 5.6 and the Activity [15] was 2.9. For the same compound, the Activity [16] was 4.1, the Activity [17] was 3.2 and the Activity [18] was 3.3. The Activity [19] was 2.8, the Activity [20] was 4.2 and the Activity [21] was 4.

For `CC1(C)CC[C@]2(C(=O)O)[C@H](O)C[C@]3(C)C(=CC[C@@H]4[C@@]5(C)CC[C@H](OS(=O)(=O)O)C(C)(C)[C@@H]5CC[C@]43C)[C@H]2C1`, the Activity [22] was “Non-toxic”, the Activity [23] was “inactive” and the Activity [24] was “inactive”. The Activity [25] was “inactive”, the Activity [26] was “inactive” and the Activity [27] was “inactive”. For the same compound, the Activity [8] was “inactive”.

Compound `CC(=O)N[C@H]1[C@H](O[C@H]2CC[C@]3(C)[C@H]4CC=C5[C@H]6CC(C)(C)CC[C@]6(C(=O)O)CC[C@@]5(C)[C@]4(C)CC[C@H]3C2(C)C)O[C@H](CO[C@@H]2O[C@H](CO)[C@@H](O)[C@H](O)[C@H]2O)[C@@H](O)[C@@H]1O` has an Activity [1] of 100%, an Activity [3] of 100% and an Activity [5] of 100%. For the same compound, the Activity [22] was 100%, the Activity [9] was 100% and the Activity [11] was 100%. The Activity [12] was 4.1, the Activity [14] was 4.2 and the Activity [16] was 4. It also gave an Activity [18] of 3.1 and an Activity [20] of 5.

`CC(=O)N[C@H]1[C@H](O[C@H]2CC[C@]3(C)[C@H]4CC=C5[C@H]6CC(C)(C)CC[C@]6(C(=O)O)[C@H](O)C[C@@]5(C)[C@]4(C)CC[C@H]3C2(C)C)O[C@H](CO)[C@@H](O)[C@@H]1O` showed an Activity [1] of 100%, an Activity [2] of 100% and an Activity [3] of 100%. The Activity [4] was 100%, the Activity [5] was 100% and the Activity [6] was 200%. It also gave an Activity [8] of 100%, an Activity [9] of 100% and an Activity [10] of 100%. For the same compound, the Activity [11] was 100%, the Activity [28] was 100% and the Activity [12] was 4.9. It also gave an Activity [13] of 3.2, an Activity [14] of 5.4 and an Activity [15] of 3.1. It also gave an Activity [16] of 5.4, an Activity [17] of 2.6 and an Activity [18] of 4.7. The Activity [19] was 2.9, the Activity [20] was 4.7 and the Activity [21] was 4.6.
